Calb FLC: C. albicans growth modulation with fluconazole; growth inhibition, % (test concentration not listed); 0.57% of 300,000 active; C. albicans CaCi-2 (fluconazole-resistant clinical isolate) + fluconazole, Alamar Blue growth, 48 h;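 active = growth inhibition above about 58% in most replicates, limit read from the data, passing the limit was not always enough; inconclusive = exactly half the replicates above a set limit; inactive = most replicates below a set limit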;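 note: all wells also contain fluconazole at 8 µg/ml as a sub-toxic cotreatment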
m5-HT2A agonist: mouse HTR2A agonism via beta-arrestin recruitment | activation, % at 7.6 µM | CHO-K1 mHTR2A beta-arrestin complementation, luminescence; percent of 30 µM serotonin response | 0.66% of 360,000 active | P35363;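 active = activation above a run cutoff, the mean activation of all tested compounds plus 3 SD, cut at about 14% in these data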
Target sequence (P35363 whole entry, looked up): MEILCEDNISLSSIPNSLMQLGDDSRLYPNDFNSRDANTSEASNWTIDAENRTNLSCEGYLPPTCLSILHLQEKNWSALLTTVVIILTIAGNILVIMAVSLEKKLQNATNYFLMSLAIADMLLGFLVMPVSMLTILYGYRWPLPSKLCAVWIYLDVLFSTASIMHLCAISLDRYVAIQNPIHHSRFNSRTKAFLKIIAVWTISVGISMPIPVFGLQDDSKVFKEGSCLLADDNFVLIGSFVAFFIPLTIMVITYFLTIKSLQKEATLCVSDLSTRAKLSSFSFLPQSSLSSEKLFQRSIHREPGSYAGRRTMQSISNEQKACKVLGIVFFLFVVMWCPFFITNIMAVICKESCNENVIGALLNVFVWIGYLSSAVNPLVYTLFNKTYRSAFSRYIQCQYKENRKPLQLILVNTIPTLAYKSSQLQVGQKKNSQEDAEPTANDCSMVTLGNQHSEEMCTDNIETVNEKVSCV
SR-BI uptake up: enhances SR-BI lipid uptake from DiI-HDL; CHO ldlA[mSR-BI] cells, DiI-HDL uptake fluorescence, 3 h; 100 = double the neutral-control signal; activation, % at 12.5 µM; 0.096% of 320,000 active; AID 504775;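 active = mean replicate activation of at least 60% and every replicate at or above 60%; inconclusive = mean or all-replicate condition met, but not both; inactive = mean below 60% and not all replicates reaching 60%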
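Test system: SR-BI-overexpressing, LDLR-lacking CHO cells. Measured by: DiI fluorescence, bottom read. Medium: Ham's F12 with 0.5% BSA, HEPES 25 mM, pH 7.4. Timing: 3 h uptake period with compound, 37 °C.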
beta cell repl: induces beta-cell replication in MIN6 cells | MIN6 cells proliferation, ATPlite luminescence, 48 h; cells starved in 0.2% serum; 100% = growth in 10% serum | proliferation, % at 10 µM | 0.29% of 330,000 active | AID 2380;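 active = compounds whose signal lies at least 3.5 SD above the mean of all wells on their plate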
Insulin prom up: MIN6 insulin promoter up-regulation | MIN6 insulin promoter-GFP reporter, high-content imaging; active compounds read high | z-score at 5 µM | 0.3% of 190,000 active | AID 1625;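 active = z-score above 3 at 5 µM with at least 500 cells counted in the well; inconclusive = wells under 500 cells, flagged as cytotoxic or low count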
SR-BI HDL uptake: blocks mouse SR-BI lipid uptake from DiI-HDL; Q61009; ldlA[mSR-BI] CHO cells, DiI-HDL uptake fluorescence, 3 h; inhibition, % at 12.5 µM; 0.96% of 320,000 active;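 active = mean replicate inhibition of at least 70% and a set share of replicates each scoring 70 or more; inconclusive = meets just one of the two criteria; inactive = fails both criteria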
OPRM1 ag: activates human mu opioid receptor in HTR2A counterscreen; shares compounds with m5-HT2A agonist; 5.3% of 2,300 active; U2OS OPRM1 beta-arrestin PathHunter, luminescence; DMSO 0%, DAMGO 9.3 µM 100%; activation, % at 9.3 µM;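 active = mean activation above the mean of DMSO-only wells plus 3 SD, cut at about 0.5% in these data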
HTR2A ag conf: confirmation of mouse HTR2A serotonin receptor agonists. 19% of 2,300 active. AID 624381. CHO-K1 PathHunter beta-arrestin recruitment, luminescence; DMSO 0%, 30 µM serotonin 100%. shares compounds with m5-HT2A agonist. activation, % at 7.6 µM;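 active = mean activation across triplicates above the hit threshold derived in the original primary screen, cut at about 15% in these data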
A number is an active result; - = inactive; ? = inconclusive; . = not tested or not shown. An excerpt weighted towards active compounds, which were near 2.4% of everything screened.

SMILES	Calb FLC	m5-HT2A agonist	SR-BI uptake up	beta cell repl	Insulin prom up	SR-BI HDL uptake	OPRM1 ag	HTR2A ag conf
CCc1ccc(NC(=O)c2cc(C)on2)cc1	-	-	-	-	-	-	.	.
COc1ccc(C)cc1S(=O)(=O)n1c([N+](=O)[O-])cnc1C	-	15	-	-	.	-	-	-
O=C(Nc1cccc(C(=O)O)c1)/C(=C\c1ccccc1)NC(=O)c1ccccc1	-	18	-	-	-	-	-	-
CCc1ccccc1-n1nnnc1SCC(=O)Nc1cc(C)on1	-	15.4	.	-	.	.	-	-
CCCc1c(-c2ccc(F)cc2)ncn1CCc1ccccc1OC	.	16.5	.	.	.	.	0.8	-
CC(C)CC(OC(=O)c1nsc(Cl)c1Cl)C(=O)NCc1cccs1 (stereo not given)	-	-	-	-	.	-	.	.
CCOC(=O)C1=CNS(=O)(=O)NC1CCc1ccccc1 (stereo not given)	.	-	-	.	.	-	.	.
Cc1c(C(=O)N2CCN(Cc3ccc4c(c3)OCO4)CC2)sc2ncnc(N3CCN(c4ccccc4F)CC3)c12	-	25	-	-	.	-	-	36
O=C(CSc1nc2ccsc2c(=O)n1Cc1ccc(C(=O)O)cc1)NCC1CCCO1 (stereo not given)	-	-	-	-	-	-	.	.
COc1ccc2c(c1)OC[C@H]1[C@H]2N2C(=O)CN(CCc3c[nH]c4ccccc34)C(=O)[C@@]2(C)[C@H]1c1ccccc1	.	-	-	-	.	-	.	.
CC1(C)C(C=C(Cl)Cl)C1C(=O)Nc1ccc([N+](=O)[O-])cc1 (stereo not given)	.	.	.	.	-	.	.	.
Cn1cc(/C=C/c2cc[n+](C)cc2)c2cc(F)ccc21	?	-	.	.	.	.	.	.
CN(Cc1ccccn1)C(=O)C1CCC(=O)N(CCc2ccc(Cl)cc2)C1 (stereo not given)	-	-	-	-	.	-	.	.
COc1ccc2oc(=N)c(C(=O)Nc3cccc(C)c3C)cc2c1	-	-	-	-	.	-	.	.
CCOC(=O)N1CCN(S(=O)(=O)c2c(C)nc3scc(C)n3c2=O)CC1	-	-	-	-	.	-	.	.
CCC(OC(=O)c1nsc(Cl)c1Cl)C(=O)NCc1cccs1 (stereo not given)	-	27	-	-	.	-	-	-
Cc1nn2c(c1-c1ccccc1)NC1=C(C(=O)CCC1)C2c1ccccc1 (stereo not given)	-	15.6	-	-	.	-	-	-
Cc1ccc(NC(=O)C2CCCN2C(=O)OCc2ccccc2)cc1F (stereo not given)	-	14.7	-	-	.	-	-	-
C/C(=N/NC(=O)c1ccoc1C)c1ccc(N2CCOCC2)cc1	-	-	-	-	-	-	.	.
COc1ccc(S(=O)(=O)N2CCC(C(=O)Nc3ccc(S(=O)(=O)N4CCCC4)cc3)CC2)cc1OC	-	16.4	-	-	.	-	-	-
O=C(N/N=C/c1ccccc1)c1ccc(CN2C(=O)c3cccc4cccc2c34)cc1	-	-	-	-	-	-	.	.
CCOC(=O)/C(C#N)=C/c1c(N2CCN(c3cccc(Cl)c3)CC2)nc2c(C)cccn2c1=O	-	-	-	-	.	-	.	.
CC(C)(C)NC(=O)CN(C(=O)c1snc(C(=O)NC2CCCCC2)c1N)c1ccccc1F	-	-	.	-	.	.	.	.
CC(=O)c1sc(NC(=O)c2cc(S(=O)(=O)N3CCOCC3)ccc2F)nc1C	.	15	-	-	.	-	-	-
COc1ccccc1CNC(=O)C[C@H]1CC[C@@H]2[C@H](COC[C@H](O)CN2Cc2ccc3c(c2)OCO3)O1	.	25	.	.	.	.	-	-
SMILES	Calb FLC	m5-HT2A agonist	SR-BI uptake up	beta cell repl	Insulin prom up	SR-BI HDL uptake	OPRM1 ag	HTR2A ag conf
Cc1ccc(-c2nnc(Nc3ccc4c(c3)OCO4)c3ccccc23)cc1S(N)(=O)=O	-	15.1	-	-	-	-	-	-
Cc1cc(NC(=O)c2ccccc2)n(-c2nc3ccccc3[nH]2)n1	-	-	-	-	-	-	.	.
CC(C)OC(=O)Nc1ccc2c(c1)N(C(=O)CCN1CCN(CCO)CC1)c1ccccc1CC2	-	-	-	-	.	-	.	.
O=S(=O)(NCc1cccnc1)c1cccn1-c1ncc(C(F)(F)F)cc1Cl	-	-	-	-	-	-	.	.
COc1ccccc1Nc1nc(N)nc(CSc2nncn2C)n1	-	15	-	-	-	-	-	-
O=C(CCS(=O)(=O)c1ccccc1Cl)NC1CCCCCC1	.	21	-	-	.	-	-	-
Cc1cccc(NC(=O)CN(c2ccc(C(C)C)cc2)S(=O)(=O)c2c(C)nn(C)c2C)n1	-	15.8	-	-	-	-	-	-
Cc1ccsc1C(=O)OCC(=O)NCC1CCCO1 (stereo not given)	-	18	-	-	-	-	-	-
Cn1c(=O)n(C)c2cc(/C=C3/SC(=O)N(CC(=O)N4CCOCC4)C3=O)ccc21	-	17	-	-	-	-	-	-
Cc1cc(C)c2cc(CN(CCN3CCCC3)C(=O)Nc3ccc(F)cc3)c(=O)[nH]c2c1	-	20.1	-	-	-	-	-	-
O=C(c1[nH]c(C(F)(F)F)nc1-c1ccccc1)N1CCN(c2cccc(C(F)(F)F)n2)CC1	.	14.4	.	.	.	.	-	-
O=C(O)c1cccc(Nc2ccc3nonc3c2[N+](=O)[O-])c1	-	-	-	-	.	-	.	.
O=c1c2ccccc2c2ccccc2c(=O)n1Nc1ccccc1	.	20	.	.	.	.	-	-
CCn1cc(C(=O)N2CCN(c3ccccc3F)CC2)c(=O)c2ccc(C)nc21	-	15	-	-	-	-	-	-
Cc1cc(C)c(S(=O)(=O)Cc2ccccc2)c(Cl)n1	-	-	-	-	.	-	.	.
Cc1c(C)c2ccc(OCC(=O)Nc3ccccn3)cc2oc1=O	-	17.8	-	-	.	-	-	-
CC1(C(=O)NS(=O)(=O)c2ccc(Cl)cc2)CCN1C(=O)C/C=C/c1ccccc1 (stereo not given)	.	-	.	.	.	.	.	.
CC/C(=N\NC(=O)C1CCCC1)c1ccc(Br)cc1	-	18	-	-	.	-	-	-
Cc1ccc(NC(=O)C2(C)CCN2Cc2ccccc2OC(F)F)cc1 (stereo not given)	.	-	.	.	.	.	.	.
O=C(Nc1cccnc1)c1cn(-c2ccccc2)nc1-c1cccs1	-	-	-	-	.	-	.	.
C=CCNC(=O)/C(C#N)=C/c1c(N2CCN(c3cccc(Cl)c3)CC2)nc2c(C)cccn2c1=O	-	20	-	-	.	-	-	-
NC(=S)N/N=C/c1ccc(C(F)(F)F)cc1	-	-	-	-	-	-	.	.
Cn1nnnc1SCC(=O)N1c2ccccc2Sc2ccccc21	-	39	-	-	-	-	-	-
Cc1cccc(N2CCN(CC(O)COc3ccc4ccccc4c3)CC2)c1 (stereo not given)	.	15	-	.	.	-	-	53
